Bioassay records: PubChem, The Scripps Research Institute Molecular Screening Center
CHRM5 PAM: potentiates acetylcholine response at human M5 receptor. P08912. CHO-K1 hM5, Fluo-8 calcium, ACh EC20 PAM; 0% = ACh EC20, 100% = ACh EC100. actives 0.3% (n = 360,000). activation, % at 3 µM;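 active = activation above the run cutoff, the mean activation of all test compounds plus 3 SD, cut at about 18% in these data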
Target sequence (P08912 whole entry, looked up): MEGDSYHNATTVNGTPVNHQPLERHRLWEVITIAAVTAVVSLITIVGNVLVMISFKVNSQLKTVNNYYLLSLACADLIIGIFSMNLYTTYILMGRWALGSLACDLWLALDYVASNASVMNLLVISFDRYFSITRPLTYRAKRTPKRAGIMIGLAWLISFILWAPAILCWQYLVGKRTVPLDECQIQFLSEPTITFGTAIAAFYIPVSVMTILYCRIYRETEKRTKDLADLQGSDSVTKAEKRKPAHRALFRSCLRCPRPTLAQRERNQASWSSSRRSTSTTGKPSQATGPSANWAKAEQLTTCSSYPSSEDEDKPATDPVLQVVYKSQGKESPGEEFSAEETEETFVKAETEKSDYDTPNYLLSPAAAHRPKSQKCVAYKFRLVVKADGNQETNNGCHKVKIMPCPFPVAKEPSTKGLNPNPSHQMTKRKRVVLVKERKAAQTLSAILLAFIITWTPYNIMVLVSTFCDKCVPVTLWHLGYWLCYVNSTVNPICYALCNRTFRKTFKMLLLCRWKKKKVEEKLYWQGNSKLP
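Assay system: CHO-K1 hM5 cells. Also added: acetylcholine at EC20 concentration, added after compound. Dosing: 3 µM, single dose. Times: compound preincubation 140 s before EC20 acetylcholine addition. Signal: Fluo-8 calcium fluorescence. Measure: % activation relative to EC20 and EC100 ACh responses. Repeats: singlicate, one well per test compound.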
CHRM1 agonist: agonists of human M1 muscarinic receptor. P11229. CHO-K1 hM1, Fluo-8 calcium fluorescence, agonist mode; 0% DMSO, 100% acetylcholine EC100. activation, % at 3 µM. actives 0.33% (n = 360,000). AID 588814;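 active = activation above the run's mean compound activation plus 3 SD, cut at about 16% in these data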;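 note: peak over basal fluorescence ratio within a 140 s kinetic read after compound addition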
M1 antag: blocks human M1 muscarinic receptor; P11229; AID 588852; inhibition, % at 3 µM; CHO-K1 hM1, Fluo-8 calcium fluorescence, ACh EC80 antagonist; actives 1.3% (n = 360,000);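 active = percent inhibition above its own plate's cutoff, namely the mean of that plate's compound wells plus 3 SD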;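 note: peak over basal fluorescence ratio during 140 s after agonist addition; 0% = ACh EC80 plus DMSO and 100% = DMSO alone without agonist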
M5 ag: agonists of human muscarinic M5 receptor (CHRM5); AID 624037; CHO-K1 hM5 cells, Fluo-8 calcium fluorescence; 0% DMSO wells, 100% maximal acetylcholine response; activation, % at 3 µM; actives 0.19% (n = 360,000); P08912;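 active = activation above the run's mean over test compounds plus 3 SD, cut at about 23% in these data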;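 note: signal is peak over basal fluorescence ratio across the kinetic read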
M1 PAM: positive allosteric modulators of human M1 muscarinic receptor. CHO-K1 hM1, Fluo-8 calcium fluorescence, ACh EC20; 0% = ACh EC20, 100% = maximal ACh. activation, % at 3 µM. actives 0.088% (n = 360,000); in the data active = activation above about 19%, passing the limit was not always enough
M5 antag: blocks acetylcholine activation of human M5 receptor; CHO-hM5 cells, Fluo-8 calcium fluorescence, ACh EC80; P08912; inhibition, % at 3 µM; actives 0.59% (n = 360,000); AID 624040;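 active = inhibition above a per-plate cutoff, the mean of that plate's test compounds plus 3 SD, cut at about 27% in these data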;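 note: 0% = acetylcholine EC80 with DMSO and 100% = DMSO without agonist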
The depositor's hits bear a star; · = not tested or not shown. An excerpt weighted towards active compounds, which were near 2.2% of everything screened.

SMILES	CHRM5 PAM	CHRM1 agonist	M1 antag	M5 ag	M1 PAM	M5 antag
COc1ccccc1CNC(=O)CN1C(=O)c2ccc([N+](=O)[O-])cc2C1=O	-11	-2	-3	-2	-1	30*
Cc1ccc(C)c(NC(=O)C(NCC(C)(C)N2CCOCC2)c2ccccc2)c1 (stereo unspecified)	-35	-8	92*	-17	-27	13
c1cc2cc(CNc3nc(NCC4CC4)nc4ccsc34)ccc2o1	-10	0	6	3	-7	16
CCOC(=O)c1cnc2c(CC)cccc2c1NCCN1CCOCC1	-1	-9	64*	-8	-26	27*
O=C(CCN1CCN2CCCC2C1)N1c2ccccc2Sc2ccc(Cl)cc21 (stereo unspecified)	-10	-9	83*	-7	-29	11
CCCNC(=O)Cn1c(=O)/c(=C/c2ccc(-c3cccc([N+](=O)[O-])c3)o2)s/c1=C\C(=O)C(C)(C)C	1	0	7	3	-2	12
O=C(Nc1nnc([C@@H]2C[C@H](O)[C@@H](CO)O2)s1)Nc1cccc2c1CCCC2	2	-1	-12	1	15	2
CCOC(=O)C1(C)CCN1C(=O)c1cc(-c2ccc(Cl)cc2)oc1C (stereo unspecified)	4	-2	-21	-1	9	1
O=C(c1ccc(CSc2nc3ccncc3[nH]2)cc1)N1CCCCCC1	2	-5	-1	0	1	1
Cn1c(=O)c2c(nc(SCC(=O)N3c4ccccc4CCc4ccccc43)n2C)n(C)c1=O	-10	-2	19	3	-12	7
C/C(CC(=O)Nc1cccc(Cl)c1Cl)=N\NC(=O)c1ccccc1C	7	-8	-8	0	12	-11
CCCCCn1c(=S)[nH]c2cc(C(=O)N3CCN(C(=O)OCC)CC3)ccc2c1=O	5	-10	-1	-1	-3	-2
O=[N+]([O-])c1cccc(COc2ccc(CN3CCOCC3)cc2)c1	-16	-4	49*	-3	-26	10
O=c1c2ccc([N+](=O)[O-])cc2ncn1CCOc1ccc(Cl)cc1	-30	-1	44*	-5	-15	24
O=c1ccc(-c2ccc(S(=O)(=O)Nc3ccc(F)cc3)o2)n[nH]1	-2	-2	-9	-5	4	5
CC(=O)SC1CC(=O)N(c2c(C)cccc2C)C1=O (stereo unspecified)	21*	-1	-9	5	10	0
OC(c1ccc(-c2ccccc2)cc1)c1ncc(-c2ccccc2F)[nH]1 (stereo unspecified)	-2	-3	-15	0	9	14
O=C(Cc1ccccc1)N1CCC(c2nc3ccccc3[nH]2)CC1	-5	-3	12	-4	-5	10
CN1CCC(=NNC(=O)CN(c2ccccc2)S(=O)(=O)c2ccccc2)CC1	-1	-4	2	-4	0	18
COc1ccc(N2CCN(c3c(S(=O)(=O)c4ccccc4)cnc4ccc(OC)cc34)CC2)cc1	-14	-5	14	-3	-15	20
CCN(CC)c1ccc2cc(-c3nnc(-c4ccncc4)o3)c(=O)oc2c1	-10	22*	8	11	-4	15
COc1ccc(N2CCN(c3ncnc4c3[nH]c3ccccc34)CC2)cc1	-21	2	30	8	-11	28*
Cc1cc(OCC(=O)Nc2ccncc2)c(C)cc1Br	-20	4	37*	13	-19	34*
CC(=O)N1c2ccccc2NC2=C(C(=O)CCC2)C1c1ccco1 (stereo unspecified)	21*	-1	-3	8	0	11
CC(=O)Nc1ccccc1OCCCN1CCC(C(O)(c2ccccc2)c2ccccc2)CC1	-21	·	·	-5	·	-2
SMILES	CHRM5 PAM	CHRM1 agonist	M1 antag	M5 ag	M1 PAM	M5 antag
O=C(Nc1ccccn1)c1ccc(Br)c(S(=O)(=O)N2CCCCC2)c1	4	-7	-5	-3	7	-4
O=S(=O)(c1cccc2cnccc12)N1CCCNCC1	-4	-6	-9	-1	-5	4
CC(=O)c1c(C)oc2ccc(NS(=O)(=O)c3ccc(O)c(C(=O)O)c3)cc12	-4	1	-16	4	10	-3
CSc1nc(N)nc2c1ncn2CC(=O)N1CCN(Cc2c(C)cc(C)cc2C)CC1	-15	-2	29	3	-17	32*
CSc1ccc(CN2CCC(C)(Oc3ccc(-n4ccnc4)cc3)C2)cc1 (stereo unspecified)	-4	-8	58*	0	-29	5
CCCc1cc(=O)n2c(nc3ccccc32)[nH]1	-12	1	-12	-2	12	-8
O=C(Nc1c(F)cc(F)cc1Br)c1cc(-c2ccc(O)cc2)on1	-1	18*	-2	20	2	-3
Cn1c(SCC(=O)Nc2ccc3c(c2)CCC3)nnc1C1CC1	-6	-9	29	-3	-19	-2
CCCCn1c(-c2ccc([N+](=O)[O-])cc2)n[nH]c1=S	-21	-6	98*	-7	-22	46*
COc1ccccc1CCC(=O)Nc1ncc(C)s1	-1	-6	-21	-2	18	7
CCN1CCN(c2ccc(NC(=O)CCc3c(C)nc4c(-c5ccccc5)c(C)nn4c3C)cc2)CC1	-17	-11	37*	-1	-24	4
CN(C)CC/C=C1/c2ccccc2Sc2c(O)cc(Cl)cc21	-16	-10	97*	-6	-31	98*
Cc1c(C(=O)NCCC2=CCCCC2)oc2ccc(S(=O)(=O)N3CCC4(CC3)OCCO4)cc12	-18	-1	35*	1	-12	22
COC(=O)c1cc(NC(=O)Cn2c(=O)cnc3ccccc32)cc(C(=O)OC)c1	20*	-1	1	-4	6	-7
CCOC(=O)[C@H]1[C@H]2COc3ccc(Br)cc3[C@@H]2N2C(=O)CN(Cc3ccccc3)C(=O)[C@@]12C	-5	-4	-10	4	2	-2
O=C(c1cccc(Cl)c1)C1CCCN(Cc2ccc(N3CCNC3=O)cc2)C1 (stereo unspecified)	-16	-6	46*	-16	-21	8
N#Cc1ccc(NC(=O)Nc2cccc(C#N)c2)cc1	-17	7	20	12	-8	32*
Cc1ccc(CN2C3CCCC2CC(NC(=O)c2ccc(F)cc2)C3)cc1 (stereo unspecified)	-2	-8	23	-20	-23	-11
O=[N+]([O-])c1ccc(NC2CCN(Cc3ccccc3)CC2)c([N+](=O)[O-])c1	-6	-13	10	-10	-31	3
CCOc1ccccc1NC(=O)C(OC(=O)c1ccc(O)cc1)c1ccccc1 (stereo unspecified)	-13	-2	7	-1	-7	29*
